Source: PubChem
Yeast lifespan up: extends the lifespan of yeast; S. cerevisiae growth with nicotinamide, OD615; deaD strain in restrictive glucose medium; inhibition of the nicotinamide effect, % at 10 µM; hit rate 0.68% among 130,000; AID 775;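 active means inhibition above a set limit, placed 3 SD over the median of all compounds, cut at about 26% in these data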;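 further: 0% = nicotinamide-treated wells and 100% = cells grown without nicotinamide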
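Assay system: DeaD-strain S. cerevisiae. Medium: CSMM-D glucose medium, restrictive. Reagent: nicotinamide, 1.5 mM, co-present with compound. Compound: 10 µM single point, 0.25% DMSO. Schedule: culture preincubation 4 h, compound exposure 48 h, both 30 °C. Detection: absorbance at 615 nm.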
sdo1 growth: compounds rescuing growth of sdo1-depleted yeast, bone marrow failure model; S. cerevisiae sdo1-depleted JHY4D growth rescue, OD600 30 h; stronger effect = higher value; pdr5 snq2 efflux-pump mutant strain; z-score at 10 µM; hit rate 0.21% among 140,000; AID 817;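 active means z-score above 3 at both the 24 hr and the 30 hr optical density reads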;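 further: z-score against mean and SD of all compound wells on the same plate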
Yeast growth inh: reduces growth of yeast BB579 in restrictive medium; inhibition, % at 10 µM; AID 804; S. cerevisiae BB579 growth, OD615, 48 h; hit rate 0.51% among 140,000;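 active means inhibition above a set limit, 3 SD over the mean compound inhibition, cut at about 44% in these data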
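Test system: DeaD yeast strain BB579 / Buffer or medium: restrictive glucose-based CSMM-D medium / Doses: single 10 µM dose / Schedule: 4 h cell preincubation, 48 h compound exposure, 30 °C humidified / Technique: culture absorbance at 615 nm / Controls: amphotericin B positive control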
RAM inhibit: blocks the yeast RAM network | S. cerevisiae dse1pr::URA3 reporter, 5-FOA growth OD615, 2 d; analog-sensitive cbk1-as2 kinase mutant strain | inhibition, % at 50 µM | hit rate 1.8% among 190,000 | AID 868;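 active means inhibition above a set limit, 3 SD over mean compound inhibition, cut at about 8.4% in these data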;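 further: 0% = DMSO-only wells with no growth and 100% = 10 µM 1-NA-PP1 full growth; inhibition rescues growth on 5-FOA so higher OD means more RAM inhibition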
* = called active by the depositor; . = no result shown. Only some compounds are listed: those with a hit (about 2.7% of all), similar ones and a draw of the others.

SMILES	Yeast lifespan up	sdo1 growth	Yeast growth inh	RAM inhibit
CC(=O)NCCOc1nc(N(C)C)nc(N2CCCCC2)n1	.	.	.	1.5
CCOC(=O)N1CCN(C(=O)c2cn(CC)c3ccc(S(=O)(=O)N4CCCCC4)cc3c2=O)CC1	.	.	.	1.6
COc1cc(OC)cc(-c2nc3ccccc3c(=O)n2OC(=O)c2ccc(C)c(C)c2)c1	63.7*	-0.22	-37.5	3.9
Cc1nn(C(C)(C)C)c(OC(=O)c2cccs2)c1Sc1ccccc1	14.7	-0.9	-72.3	10.9*
COc1ccc(CCNC(=O)Cc2ccc(OCc3ccccc3)c(OC)c2[N+](=O)[O-])cc1OCc1ccccc1	-4.8	-0.43	-61.3	9.1*
O=C(Cc1cccs1)NNC(=O)C12CC3CC(CC(C3)C1)C2	.	.	.	0.6
Cc1ccc(S(=O)(=O)N(Cc2ccc(Cl)cc2)c2ccccc2C(=O)NCc2ccco2)cc1	13.3	-0.83	-30.4	8.9*
Cc1c(NC(=O)COC(=O)c2ccc(S(=O)(=O)N3CCOCC3)cc2)c(=O)n(-c2ccccc2)n1C	.	.	.	0.6
COc1ccc(-n2cc(-c3ccc(Br)cc3)[nH]c2=S)cc1	.	.	.	9.6*
CC(C)Cn1c2c(c(O)c(C(=O)Nc3ccc(F)cc3)c1=O)CCCC2	-10.2	-0.31	-28.1	6.8
COc1cc(OC)cc(C(=O)N[C@H](C(=O)OCC(=O)Nc2ccc(F)c(F)c2)C(C)C)c1	0.0	-0.45	-9.9	8.6*
CCC(=O)NC1CCN(C(=S)NC)CC1	.	.	.	1.1
Cn1c(N2CCOCC2)c(/C=N/O)c2ccccc21	.	.	.	0.2
Cc1nn(C(C)(C)C)c(OC(=O)c2ccc(Br)o2)c1Sc1ccccc1	32.8*	-0.47	-26.5	11.3*
CCOC(=O)c1cc(NC(=O)c2ccc(OC)cc2)c(=O)oc1-c1ccccc1	3.2	-0.9	-11.3	11.4*
O=C(CSc1cccc2cccnc12)OCC(=O)c1ccc(Br)cc1	-1.1	-0.1	-28.4	9.6*
O=C1C(Cc2ccccc2)SC(=Nc2ccccc2)N1c1ccccc1 (stereo not drawn)	-1.0	-1.18	-40.1	5.2
O=C(Cc1ccccc1)Nc1cccc(N2C(=O)C=CC2=O)c1	-3.1	0.45	-17.9	0.0
COc1ccc(OC)c(NC(=O)NNC(=O)CCCOc2ccc(Cl)cc2C)c1	.	.	.	2.0
C=C1C(=O)C=C2CN(C(=O)c3ccccc3)[C@@](Cc3ccc(F)cc3)(C(=O)OC)[C@@H]12	42.8*	-1.42	-15.0	3.4
Cc1cccc(C2(c3cccc(C)c3)OC(=O)c3ccccc32)c1	-8.1	-1.34	-58.7	9.0*
O=C(COC(=O)c1ccc(Cl)c(S(=O)(=O)N2CCc3ccccc3C2)c1)Nc1ncc(Cl)cc1Cl	3.8	1.26	-42.4	10.4*
O=C(O)CCCCCN1C(=O)/C(=C/c2ccncc2)SC1=S	40.0*	0.81	-29.1	-1.2
Cc1cc(/C=C2/NC(=O)N(Cc3ccccc3F)C2=O)c(C)n1C(C)C	-0.6	-0.74	-36.5	9.1*
CCOCCn1c(=NC(=O)c2cc3ccccc3oc2=O)sc2cc(S(N)(=O)=O)ccc21	1.4	-0.52	-10.0	8.9*
SMILES	Yeast lifespan up	sdo1 growth	Yeast growth inh	RAM inhibit
COc1cc2c(=O)n(Cc3ccco3)c(=O)n(CC(=O)c3cccc(Br)c3)c2cc1OC	-11.4	-1.23	-47.5	4.3
CN(C(=O)COC(=O)c1ccc(=O)n(Cc2ccccc2)n1)c1ccccc1	.	.	.	0.6
CCOc1ncnc2c1oc1nc(CC(C)C)c3c(c12)CC(C)(C)OC3	13.9	-0.78	-49.0	10.0*
CO/N=C/C(=N\Nc1ccc(OC)cc1)C(=O)c1ccc(F)cc1	.	.	.	9.2*
CCCN1C(=O)/C(=C/c2c(NCCCOC(C)C)nc3c(C)cccn3c2=O)SC1=S	8.8	0.17	-18.9	9.4*
O=C(O)c1ccc(Nc2nc(-c3cccnc3)nc3ccccc23)cc1	.	.	.	3.0
Cc1ccc(S(=O)(=O)N(C)CCCC(=O)Nc2ccc(C)cc2C)cc1	-0.8	-0.66	5.8	-0.1
O=C(Nc1cc(Sc2ccccn2)cc([N+](=O)[O-])c1)c1cccc(F)c1	-2.9	-1.21	-22.2	9.4*
Cc1ccc(S(=O)(=O)N2CCC(=O)N(C(CO)Cc3ccccc3)CC2)cc1 (stereo not drawn)	1.7	0.35	-31.5	0.8
Cc1cc(C(=O)COc2ccccc2C(N)=O)c(C)n1C	.	.	.	1.8
Nc1nonc1C(=O)NCCN=Cc1cc(Cc2ccccc2)cc(Br)c1O	-11.9	-1.75	99.4*	-1.4
Cn1c(N)c(C(=O)COC(=O)c2cc(-c3ccccc3)nc3ccccc23)c(=O)n(Cc2ccccc2)c1=O	30.5*	0.26	-34.4	2.7
CCn1ccc(C(=O)Nc2ccc(S(=O)(=O)Nc3ccccc3OC)cc2)n1	67.0*	-1.37	-57.9	0.2
CCCC(=N)C1=C(O)CC(CC(C)SCC)CC1=O (stereo not drawn)	-9.4	0.86	-8.9	-0.8
COc1ccc(C(C)C)cc1S(=O)(=O)N1CCN(c2ccccc2)CC1	.	.	.	10.6*
CCN(CC)N=Nc1[nH]nc2nc(C)cc(C)c12	-25.3	0.24	78.5*	-0.4
c1ccc(-c2ccc(C(c3ccccc3)n3ccnc3)cc2)cc1 (stereo not drawn)	-7.0	-2.85	96.1*	0.3
COc1ccc(C(CC(=O)NCc2ccccc2)Sc2n[nH]c(-c3ccc(Cl)cc3)n2)cc1 (stereo not drawn)	7.0	0.62	-32.3	8.7*
Cc1ccc2nc(-c3ccc(NC(=O)CSc4ccccc4)cc3)[nH]c2c1	75.9*	-1.28	-22.4	3.0
Cn1c(N2CCOCC2)c(/C=N/OC(=O)c2cccnc2Cl)c2ccccc21	.	.	.	0.5
O=C(O)c1ccccc1C(=O)NNc1ccc(Cl)cc1Cl	.	.	.	0.1
CC1CCCC(NC(=O)C2CCN(S(=O)(=O)N3CCCCC3)CC2)C1C (stereo not drawn)	.	.	.	1.3
CCCc1cc(-c2n[nH]c(=S)n2C(C)c2ccccc2)cs1 (stereo not drawn)	12.2	-1.8	50.4*	2.5
CCC(=O)NC(=S)NNC(=O)c1ccc(OC)cc1	-5.9	2.08	-16.7	-0.5
CCNC(=O)COC(=O)c1cc(C)n(-c2ccccc2)c1C	.	.	.	0.0
SMILES	Yeast lifespan up	sdo1 growth	Yeast growth inh	RAM inhibit
Cc1ccccc1C(=O)NNC(=S)NC(=O)COc1ccccc1	11.5	-1.1	70.3*	3.5
CSc1oc(-c2ccco2)nc1S(=O)(=O)c1ccc(Br)cc1	-1.6	-0.51	-15.5	8.4*
CCn1nc(C)c(CNC(=O)Nc2ccc3c(c2)OCO3)c1C	.	.	.	3.2
Cc1ccc(N(CCC(=O)NC(C)(C)C)S(=O)(=O)c2ccc(C)cc2)cc1	.	.	.	0.9
C=CCN1C(=O)C(Cc2ccc(F)cc2)S/C1=N/N=C/c1ccco1 (stereo not drawn)	-1.0	-0.14	-15.8	4.4
O=C(O)CCC(=O)Nc1ccc(C(=O)OCC(=O)c2ccc(Cl)cc2Cl)cc1	.	.	.	8.7*
Cc1ccccc1-n1c(SCC(=O)c2c(N)n(C)c(=O)n(C)c2=O)nnc1-c1cccnc1	2.6	-0.57	-8.7	4.1
CC(C1CC1)N(Cc1ccccc1)C(=S)Nc1ccccc1Cl (stereo not drawn)	.	.	.	8.6*
O=c1c2ccccc2nc2sc3ccccc3n12	-2.9	-2.69	85.3*	5.2
Cc1ccccc1NC(=O)C(Cl)=C(Cl)Cl	.	.	.	0.2
